Measured values as given in ChEMBL document CHEMBL1126180, “4-substituted 2-alkoxytetrahydrofurans as potent and long-lasting PAF antagonists” (J Med Chem, 1992).
Where “and” joins values, the source holds several entries; their conditions need not be identical. Equal values may be shown once. Calls of active or inactive are those of the source. The rule behind the calls is not given here.

Tests used:
[1] = species on record: Mus musculus; test: Percent protection of PAF-induced mortality in mice after 24 hr; assay type: functional; set-up: concentration or dose not given beside the values
In short: (§1)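 Duration study in male Swiss mice (22–26 g). Single 1 mg/kg iv dose of test compound at time 0. C18-PAF 100 µg/kg plus propranolol 1 mg/kg given iv via tail vein at the stated time after dosing, 10–40 mice per time point.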

[2] = Dose required (i.v.) to reduce the lowering of arterial blood pressure caused by PAF in rats.; details: Rattus norvegicus
[3] = system: Mus musculus; test: Compound was evaluated for the inhibition of PAF-induced mortality in mice, after intravenous administration of the drug; assay type: functional; details: read-out: ID50 (the source's name)
[4] = species on record: Mus musculus; test: Percent protection of PAF-induced mortality in mice after 17h; assay type: functional; set-up: concentration or dose not given beside the values; in short: as §1
[5] = species on record: Mus musculus; test: Percent protection of PAF-induced mortality in mice after 7 hr; assay type: functional; set-up: concentration or dose not given beside the values; in short: as §1
[6] = species on record: Mus musculus; test: Percent protection of PAF-induced mortality in mice after 2 hr; assay type: functional; set-up: concentration or dose not given beside the values; in short: as §1
[7] = species on record: Mus musculus; test: Percent protection of PAF-induced mortality in mice after 3h; assay type: functional; set-up: concentration or dose not given beside the values; in short: as §1
[8] = species on record: Mus musculus; test: Percent protection of PAF-induced mortality in mice after 5h; NP means no protection; assay type: functional, organism-based
In short: (§2)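 Male Swiss mice (22–26 g) given compound as a single 1 mg/kg iv dose at time 0. At the stated time, C18-PAF 100 µg/kg plus propranolol 1 mg/kg injected into a lateral tail vein. […] 10–40 mice per time point.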

[9] = species on record: Mus musculus; test: Percent protection of PAF-induced mortality in mice after 5 hr; assay type: functional; set-up: concentration or dose not given beside the values; in short: as §1
[10] = species on record: Mus musculus; test: Percent protection of PAF-induced mortality in mice after 0.5 hr; assay type: functional; set-up: concentration or dose not given beside the values; in short: as §1
[11] = species on record: Mus musculus; test: Percent protection of PAF-induced mortality in mice after 7h; NP means no protection; assay type: functional, organism-based; in short: as §2

Row | Structure (SMILES) | Protection [1] | ID50 [2] | ED50 [3] | Protection [4] | Protection [5] | Protection [6] | Protection [7] | Protection [8] | Protection [9] | Protection [10] | Protection [11]
1 | CCCCCCCCCCCCCCCCCCO[C@@H]1C[C@H](COC(=O)N(Cc2cccc[n+]2CC)C(C)=O)CO1.[I-] | 38% | 0.066 mg/kg | 0.03 mg/kg | 67% | 100% |  |  |  |  |  | 
2 | CC[n+]1ccccc1CN(C(C)=O)C(=O)OCC1COC(OCCCCCCOCCCc2ccccc2)C1.[I-] (configuration not stated) |  | 0.06 mg/kg | 0.073 mg/kg |  |  | 100% | 50% | inactive |  |  | 
3 | CC[n+]1ccccc1CN(C(C)=O)C(=O)OCC1COC(OCCCc2ccccc2)C1 (configuration not stated) |  | 0.12 mg/kg |  |  |  |  |  |  |  |  | 
4 | CC[n+]1ccccc1CN(C(C)=O)C(=O)OCC1COC(OCCC(c2ccccc2)c2ccccc2)C1 (configuration not stated) |  | 0.11 mg/kg |  |  |  |  |  |  |  |  | 
5 | CCCCCCCCCCCCCCCCCCNC(=O)OCC(COC(=O)N(Cc1cccc[n+]1CC)C(C)=O)OC.[Cl-] (configuration not stated) [CV-6209] | 48% | 0.0078 mg/kg | 0.022 mg/kg | 95% | 100% | 100% | 100% |  | 100% | 100% | 
6 | CC[n+]1ccccc1CN(C(C)=O)C(=O)OCC1COC(OCCCCCCCCCCCCCCCCOC)C1.[I-] (configuration not stated) |  | 0.04 mg/kg | 0.0076 mg/kg |  |  | 100% | 66% |  | 59% | 100% | inactive
7 | CC[n+]1ccccc1CN(C(C)=O)C(=O)OCC1COC(OCCCCCCOCCCCCc2ccccc2)C1.[I-] (configuration not stated) | 38% | 0.021 mg/kg | 0.0083 mg/kg | 38% | 80% | 100% | 100% |  | 89% | 100% | 
8 | C=CCCCCCCOCCCCCCOC1CC(COC(=O)N(Cc2cccc[n+]2CC)C(C)=O)CO1.[I-] (configuration not stated) |  | 0.063 mg/kg | 0.024 mg/kg | 20% | 40% | 100% | 88% |  | 63% |  | 
9 | CCCCCCCCCCCCCCCCCCCCOC1CC(COC(=O)N(Cc2cccc[n+]2CC)C(C)=O)CO1 (configuration not stated) |  | 0.048 mg/kg |  |  |  |  |  |  |  |  | 
10 | CCCCCCCCCCCCCCCCCCOC1CC(COC(=O)N(Cc2cccc[n+]2CC)C(C)=O)CO1.[Cl-] (configuration not stated) | 48% | 0.026 mg/kg and 0.025 mg/kg | 0.023 mg/kg | 81% | 95% | 100% | 100% |  | 100% | 100% | 
11 | CCCCCCCCCCCCCCCCCCOCC1CC(COC(=O)N(Cc2cccc[n+]2CC)C(C)=O)CO1.[Cl-] (configuration not stated) | 33% | 0.011 mg/kg | 0.026 mg/kg | 44% | 100% |  | 100% |  | 100% |  | 
12 | CCOC1CC(COC(=O)N(Cc2cccc[n+]2CC)C(C)=O)CO1 (configuration not stated) |  | 2.3 mg/kg |  |  |  |  |  |  |  |  | 
13 | CCCCCCCCCCCCCCCCOC1CC(COC(=O)N(Cc2cccc[n+]2CC)C(C)=O)CO1.[I-] (configuration not stated) | 44% | 0.01 mg/kg | 0.024 mg/kg | 65% | 64% | 100% | 88% |  | 61% | 100% | 
14 | CC[n+]1ccccc1CN(C(C)=O)C(=O)OCC1COC(OCCCCCCOCc2ccc(-c3ccccc3)cc2)C1 (configuration not stated) |  | 0.012 mg/kg |  |  |  |  |  |  |  |  | 
15 | CC[n+]1ccccc1CN(C(C)=O)C(=O)OCC1COC(OCCC(C)C)C1 (configuration not stated) |  | 0.21 mg/kg |  |  |  |  |  |  |  |  | 
16 | CCCCCCCCCCCCCCCCOCC1CC(COC(=O)N(Cc2cccc[n+]2CC)C(C)=O)CO1.[Cl-] (configuration not stated) | 17% | 0.027 mg/kg | 0.031 mg/kg | 44% | 65% | 100% | 75% |  | 54% |  | 
17 | CCCCCCCCCCOCCCCCCOC1CC(COC(=O)N(Cc2cccc[n+]2CC)C(C)=O)CO1.[I-] (configuration not stated) | 51% | 0.004 mg/kg | 0.0064 mg/kg | 40% | 88% | 100% | 100% |  | 100% | 100% | 
18 | CCCCCCCCCCCCCCCCCCOC1C[C@H](COC(=O)N(Cc2cccc[n+]2CC)C(C)=O)CO1.[I-] (some centres not stated) | 60% | 0.031 mg/kg | 0.012 mg/kg | 93% | 100% |  |  |  | 100% |  | 
19 | CCCCCCCCCCCCCCCCCC1CC(COC(=O)N(Cc2cccc[n+]2CC)C(C)=O)CO1.[I-] (configuration not stated) |  | 0.05 mg/kg | 0.36 mg/kg |  |  | 16% | 16% | inactive |  | 100% | 
